# According to PMC12707352 (Angewandte Chemie (International Ed. in English), 2025):
# Assays:
# [1] = test system: RAW 264.7 murine macrophage‐like cells; test: EZ-Cytox cell viability assay with RSL3 co-treatment; format: cell-based; details: RSL3 1 µM + DMSO, 24 h, EZ-Cytox (WST), n = 3
# Outline: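 RAW 264.7 murine macrophage-like cells were co-treated for 24 h with RSL3 (1 µM) plus test compound. The screen used 10 µM, and dose-response used 0.3–20 µM on a log scale. Viability was read by EZ-Cytox and normalized to DMSO. Mean ± SD, n = 3.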
# HeLa cells = test: Lipid peroxidation, fluorescence imaging with BODIPY 665/676; format: cell-based, human; details: RSL3 1 µM, 3 h, BODIPY 665/676 imaging
# Outline: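 HeLa cells were treated for 3 h with DMSO, test compound (40 µM), RSL3 (1 µM) or both. They were then stained for 0.5 h with Hoechst 33342 (2 µg/ml) and BODIPY 665/676 (5 µM). Cells were imaged by fluorescence, and BODIPY intensity was quantified relative to DMSO-treated cells. Mean ± SD, n = 21; one-way ANOVA.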
# RAW 264.7 cells [2] = test: Lipid peroxidation, flow cytometry with BODIPY 665/676; format: cell-based, murine; details: RSL3 1 µM, 4 h, BODIPY 665/676 flow cytometry
# Outline: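 RAW 264.7 cells were treated for 4 h with DMSO, RSL3 (1 µM) or test compound plus RSL3. They were then stained with BODIPY 665/676 for 0.5 h. Mean fluorescence intensity was read by flow cytometry. Mean ± SD, n = 3; one-way ANOVA.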
# RAW 264.7 cells [3] = details: read-out: EC50 (ferroptosis inhibition); in RAW 264.7 cells; cited from earlier work
# [4] = macrocyclic analog of crizotinib; cited from earlier work
smiles,measurement,setting,value
"COC(=O)c1ccc([C@H]2c3[nH]c4ccccc4c3C[C@H](C(=O)OC)N2C(=O)CCl)cc1 [RSL3, RAS‐selective lethal 3]",Cell viability with RSL3 alone,[1],18%
same,"Lipid peroxide level (imaging), RSL3 alone",HeLa cells,markedly increased lipid peroxide levels
same,"Lipid peroxide level (flow cytometry), RSL3 alone",RAW 264.7 cells [2],markedly increased lipid peroxide levels
CCOC(=O)c1ccc(NC2CCCCC2)c(N)c1 [ferrostatin‐1],EC50,RAW 264.7 cells [3],40 ± 4 nM
C[C@H]1Oc2cc(cnc2N)-c2c(nn(C)c2C#N)CN(C)C(=O)c2ccc(F)cc21 [lorlatinib],Potency increase through macrocyclization,[4],~80 fold
